≈ marks a conversion by molar mass, not a printed value. Some results are limits rather than exact numbers.

Broadly, the EC50 is the concentration needed to bring the measured effect to its halfway point. The chromatographic logD is a lipophilicity value derived from retention on a column. By logD is commonly meant the decadic logarithm of the distribution of all forms, ionised or not, between an organic phase and buffer at a given pH.

A short description of data set [1]: Kinetic aqueous solubility of the compound. It is filed as physicochemical. Particulars: buffer; for solubility kinetic: read-out: Kinetic_solubility.
The subject of data set [2] is Leishmania donovani. Nature of the data set: Antileishmanial activity against Leishmania donovani amastigotes infected in human THP1 cells incubated for 96 hrs. It is filed as functional, organism-based. The conditions noted are these: THP-1, 96 h. In outline: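 THP-1 cells were infected with L. donovani amastigotes and exposed to compound for 96 h rather than the earlier 72 h. Values are from at least three or four independent replicates.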

Data set [3] in a line: Distribution coefficient, logD of the compound at pH 7.4 by chromatography. It counts as physicochemical. Particulars: octanol/water.
The nature of data set [4]: Toxicity in human THP1 cells assessed as reduction in cell viability. The conditions noted are these: THP-1 cells. It is filed as cell-based.
Data set [5] can be described thus: Intrinsic clearance in mouse liver microsomes. It is filed as ADME, Microsome. (Liver microsomes are vesicles of endoplasmic reticulum, rich in cytochrome P450 enzymes.)
Data set [6] is described as follows: Selectivity index, ratio of EC50 for toxicity in human THP1 cells assessed as reduction in cell viability to EC50 for antileishmanial activity against Leishmania donovani amastigotes infected in human THP1 cells incubated for 96 hrs. It counts as cell-based. Particulars: THP-1 cells, read-out: Ratio EC50.
In data set [7] the test system is Leishmania donovani. Nature of the data set: Antileishmanial activity against Leishmania donovani infected in mouse assessed as reduction in parasite levels at 30 mg/kg, po qd. On the set-up: scale not given: the % may be the effect or the level left.
Data set [8] in a line: Stability in Balb/C mouse assessed as parent compound level at 50 mg/kg, ip BID after 8 hrs by UPLC Q-TOF analysis. It is filed as ADME, organism-based. Particulars: in vivo. In outline:
(§1)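 Balb/C mice received 50 mg/kg ip. Blood/water (1:2) was sampled at set time points, mixed with acetonitrile and centrifuged 5 min at 7000 rpm. Metabolites and parent compound were then analysed. Data are from two runs.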

Data set [9] can be described thus: Drug metabolism in Balb/C mouse assessed as glucuronide adduct formation at 50 mg/kg, ip BID by UPLC Q-TOF analysis. It counts as ADME, organism-based. The conditions noted are these: in vivo. The procedure, abridged:
as §1

Data set [10] is described as follows: Drug metabolism in Balb/C mouse assessed as hydroxylation formation at 50 mg/kg, ip BID by UPLC Q-TOF analysis. It counts as ADME, organism-based. The conditions noted are these: in vivo. In outline:
as §1

`Cc1n[nH]c(-c2nc(-c3ccccc3C(F)(F)F)c3cccnc3c2O)n1`: in data set [1], the solubility kinetic was > 250 µM. Moreover, the concentration giving a half-maximal response (EC50) in the data set with Leishmania donovani [2] was 0.1 µM; in data set [4] it was > 50.1 µM. The same compound yielded a chromatographic logD in data set [3] of 4.3. The compound also returned a CLH in data set [5] of 1.4 mL/min/g.

As to `Oc1c(-c2nnc(Cc3ccc(Cl)cc3)[nH]2)ncc2cccnc12`, in data set [1], the Kinetic_solubility worked out at 219 µM. Also, in data set [3], the pH-dependent lipophilicity (logD) came to 4.1. For the same compound, the selectivity ratio at 96 h in [6] is 100. The 50% effective concentration (EC50) in data set [4] was 31.6 µM. This compound also gave a CLH in data set [5] of 18 mL/min/g.

Turning to `O=C(NCC1CC1)c1ncc2cccnc2c1O`, the EC50 is 1.26 µM in the data set with Leishmania donovani [2] and > 50.1 µM in data set [4]. For the same compound, the chromatographic logD in data set [3] was 3.3. Also, the CLH in data set [5] was 13 mL/min/g.

In data set [1], `O=C(NCc1ccc(Cl)cc1)c1ccc2cccnc2c1O` returned a Kinetic_solubility of 219 µM. For the same compound, the EC50 is 15.8 µM in the data set on Leishmania donovani [2] and 6.31 µM in data set [4]. The compound also yielded a logD in data set [3] of 4.8. This compound registered a CLH in [5] of 19 mL/min/g.

On to `COc1ccc(CNC(=O)c2nn(C)c3cccnc3c2=O)cc1`, for which, in data set [1], the Kinetic_solubility was > 250 µM. For the same compound, the EC50 (in the data set on Leishmania donovani [2]; in data set [4]) was > 50.1 µM throughout. In addition, the log distribution coefficient (logD) in data set [3] turned out to be 1.9. In data set [5], this compound came in with a CLH of 0.7 mL/min/g.

In turn, `O=C(NCc1ccc(Cl)cc1)c1ncc2ccccc2c1O` gave a Kinetic_solubility in [1] of 39 µM. For the same compound, the EC50 (in the data set with Leishmania donovani [2]; in data set [4]) was > 50.1 µM in each case. Moreover, the log distribution coefficient (logD) in data set [3] amounted to 7.6. The compound also yielded a CLH in data set [5] of 28 mL/min/g.

Take `COc1ccccc1-c1nc(-c2nc(C)n[nH]2)c(OC)c2ncccc12`: the Kinetic_solubility in data set [1] is > 250 µM. The half-maximal effective concentration (EC50) in the data set on Leishmania donovani [2] was 2.51 µM; in data set [4] it was > 50.1 µM. This compound gave a logD in data set [3] of 5.7. Further, the CLH in [5] is 2 mL/min/g.

In the case of `Cc1n[nH]c(-c2ncc3cccnc3c2O)n1`, the Kinetic_solubility in data set [1] was > 250 µM. Moreover, the EC50 (in the data set with Leishmania donovani [2]; in data set [4]) was > 50.1 µM throughout. In data set [3], this compound showed a pH-dependent lipophilicity (logD) of 0.73. This compound also registered a CLH in data set [5] of 3.3 mL/min/g.

Take `CCCCCCCCCCCCCCCCOP(=O)([O-])OCC[N+](C)(C)C` [MILTEFOSINE]: the values for the concentration for a half-maximal effect (EC50) (in the data set with Leishmania donovani [2]; in [4]) were 3.98 µM and > 50.1 µM, respectively. The Activity with Leishmania donovani [7] is on record as >99%.

Take `Oc1c(-c2nc(C(O)c3ccccc3)n[nH]2)ncc2cccnc12` (configuration not stated): the Kinetic_solubility in [1] is > 250 µM. Moreover, the concentration giving a half-maximal response (EC50) is 5.01 µM in the data set with Leishmania donovani [2] and > 50.1 µM in data set [4]. For the same compound, the CLH in data set [5] was found to be 1.9 mL/min/g.

Consider `Cc1n[nH]c(-c2nc(N(C)C)c3cccnc3c2O)n1`, for which, in data set [1], the solubility kinetic is > 250 µM. The values for the EC50 (in the data set with Leishmania donovani [2]; in data set [4]) were 15.8 µM and > 50.1 µM, respectively. Further, in data set [3], the chromatographic logD was -0.6. The compound also came in with a CLH in [5] of 14 mL/min/g.

`Oc1c(-c2nnc(Cc3ccc(F)cc3)[nH]2)ncc2cccnc12`: the EC50 with Leishmania donovani [2] is 2.51 µM; in [4], 39.8 µM.

As to `COc1ccccc1-c1nc(C(=O)NCC2CC2)c(O)c2ncccc12`, the solubility kinetic in [1] is > 250 µM. Also, the EC50 in the data set with Leishmania donovani [2] is 2 µM; in data set [4], > 50.1 µM. The same compound gave a CLH in [5] of 8 mL/min/g.

In the case of `O=C(NCc1ccc(Cl)cc1)c1ncc2cccnc2c1O`, in [1], the Kinetic_solubility is > 250 µM. The EC50 in data set [4] is > 50.1 µM. This compound also showed a CLH in data set [5] of 10 mL/min/g.

On to `COc1ccc(CNC(=O)c2ncc3cccnc3c2O)cc1`, for which, in data set [1], the Kinetic_solubility was > 250 µM. Further, the EC50 was 0.501 µM with Leishmania donovani [2] and > 50.1 µM in data set [4]. The compound also gave a pH-dependent lipophilicity (logD) in data set [3] of 4.2. In data set [5], this compound yielded a CLH of 2.6 mL/min/g.

For the compound `O=C1CCCN1Cc1n[nH]c(-c2ncc3cccnc3c2O)n1`, in [1], the Kinetic_solubility was > 250 µM. Besides, the EC50 (in the data set with Leishmania donovani [2]; in data set [4]) was > 50.1 µM throughout. For the same compound, the CLH in data set [5] is < 0.5 mL/min/g.

With `C[C@@H](NC(=O)c1cn(C)c2cccnc2c1=O)c1ccc(F)cc1`, the solubility kinetic in [1] is > 250 µM. Also, the EC50 (in the data set with Leishmania donovani [2]; in data set [4]) was > 50.1 µM in each case. In [5], this compound had a CLH of 0.7 mL/min/g.

In the case of `Cc1n[nH]c(-c2cc3ncccc3c(-c3ccccc3)n2)n1`, in [1], the Kinetic_solubility was > 250 µM. Also, the EC50 (in the data set with Leishmania donovani [2]; in data set [4]) was > 50.1 µM throughout.

In data set [1], `Oc1c(-c2nc(CN3CCOCC3)n[nH]2)ncc2cccnc12` had a Kinetic_solubility of 219 µM. For the same compound, the logD in data set [3] is 0.5. The concentration for a half-maximal effect (EC50) in [4] is > 50.1 µM. In addition, the CLH in data set [5] came out at 0.8 mL/min/g.

In data set [1], `COc1ccccc1-c1nc(C(=O)N[C@H](C)c2ccc(F)cc2)c(O)c(=O)n1C` yielded a Kinetic_solubility of 173 µM. The EC50 (in the data set with Leishmania donovani [2]; in data set [4]) was > 50.1 µM throughout. The logD in data set [3] is 5.5. In data set [5], the CLH is < 0.5 mL/min/g.

As for `C[C@@H]1[C@H](O)[C@@H](C)/C=C/C=C/C=C/C=C/C=C/C=C/C=C/[C@H](O[C@@H]2O[C@H](C)[C@@H](O)[C@H](N)[C@@H]2O)C[C@@H]2O[C@](O)(C[C@@H](O)C[C@@H](O)[C@H](O)CC[C@@H](O)C[C@@H](O)CC(=O)O[C@H]1C)C[C@H](O)[C@H]2C(=O)O` [AMPHOTERICIN B], the EC50 in the data set with Leishmania donovani [2] was 0.2 µM; in [4], > 1 µM.

With `CNC(=O)c1nc(-c2ccccc2OC)c2cccnc2c1O`, in data set [1], the Kinetic_solubility stood at 219 µM. The EC50 in the data set with Leishmania donovani [2] is 10 µM; in data set [4], 39.8 µM. Moreover, the Stability entry in data set [8] is given as “Stable”. This compound gave a logD in [3] of 4.2. For the same compound, the Drug metabolism result was “Metabolite_Notdetected” in data set [9] and “Metabolite_Detected” in [10]. This compound displayed a CLH in [5] of 0.9 mL/min/g.

Take `Cc1n[nH]c(-c2nc(N3CCCCS3(=O)=O)c3cccnc3c2O)n1`: the solubility kinetic in [1] was determined as 250 µM (≈ 90.1 µg/mL). Further, the EC50 (in the data set on Leishmania donovani [2]; in data set [4]) was > 50.1 µM in each case. The compound also registered a chromatographic logD in data set [3] of 1.5. Also, in data set [5], the CLH worked out at 0.6 mL/min/g.

Take `O=C(NCc1ccc(Cl)cc1)c1nc(N2CCOCC2)c2cccnc2c1O`: the solubility kinetic in data set [1] was 219 µM (≈ 87.3 µg/mL). The EC50 (in the data set with Leishmania donovani [2]; in data set [4]) was > 50.1 µM throughout. Further, in [5], the CLH turned out to be 24 mL/min/g.

As to `Cc1nnc(C(=O)NC(C)(C)c2nc(C(=O)NCc3ccc(F)cc3)c(O)c(=O)n2C)o1` [RALTEGRAVIR], in data set [1], the Kinetic_solubility was > 250 µM. Moreover, the EC50 (with Leishmania donovani [2]; in data set [4]) was > 50.1 µM each time.

Turning to `COc1ccccc1-c1nc(-c2nnc(C)o2)c(O)c2ncccc12`, the Kinetic_solubility in data set [1] is > 250 µM. The EC50 (in the data set on Leishmania donovani [2]; in data set [4]) was > 50.1 µM each time. This compound had a pH-dependent lipophilicity (logD) in data set [3] of 3.8. The CLH in data set [5] was < 0.5 mL/min/g.
